# According to ChEMBL document CHEMBL2434951, “Synthesis and antimicrobial activity of polyhalobenzonitrile quinazolin-4(3H)-one derivatives” (2013):
# Active and inactive are the calls of the source. The rule behind the calls is not given here.
# How the values were obtained:
# Format in all cases: functional
# [1] = system: Pseudomonas aeruginosa; assay: Antibacterial activity against Pseudomonas aeruginosa ATCC 15442 assessed as growth inhibition after 24 hrs by liquid dilution method; conditions: ATCC 15442, 24 h
# How it was run: (§1)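 Liquid (tube) dilution. Compounds and positive controls in DMSO at 11 concentrations from 0.98 upward. Each tube held 1 mL compound solution plus bacterial or fungal inoculum and sterile water. Incubated 24 h, then checked for turbidity; MIC is the lowest concentration without growth. Chlorothalonil, norfloxacin and fluconazole as standards.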
# [2] = system: Staphylococcus aureus; assay: Bactericidal activity against Staphylococcus aureus ATCC 6538 after 18 to 24 hrs; conditions: read-out: MBC99.9
# How it was run: (§2)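 After the liquid dilution MIC tubes, 0.1 mL from each tube spread on agar plates. Colonies counted after 18–24 h incubation at 35 °C. MBC taken as the lowest drug concentration killing 99.9% of the inoculum.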
# [3] = system: Staphylococcus aureus; assay: Antibacterial activity against Staphylococcus aureus ATCC 6538 assessed as growth inhibition after 24 hrs by liquid dilution method; conditions: ATCC 6538, 24 h; how it was run: as §1
# [4] = system: Bacillus cereus; assay: Antibacterial activity against Bacillus cereus ATCC 14579 assessed as growth inhibition after 24 hrs by liquid dilution method; conditions: ATCC 14579, 24 h; how it was run: as §1
# [5] = system: Candida albicans; assay: Antifungal activity against Candida albicans ATCC 10231 assessed as growth inhibition at 1000 ug/mL after 24 hrs by disk diffusion assay; conditions: for zone of inhibition at 1000 µg/mL: ATCC 10231, 24 h, read-out: DIZ
# How it was run: (§3)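 Disk diffusion on nutrient agar, inoculum spread evenly. Disks of 6 mm Whatman No. 1 paper, dry-heat sterilized at 121 °C for 1 h, soaked in test compound at 1000 (micro)g/mL. Norfloxacin and chlorothalonil disks as positive controls, DMSO disks as negative control. Plates incubated 24 h at 37 °C. Inhibition zone diameter measured in mm.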
# [6] = system: Escherichia coli; assay: Antibacterial activity against Escherichia coli ATCC 8099 assessed as growth inhibition at 1000 ug/mL after 24 hrs by disk diffusion assay; conditions: ATCC 8099, 24 h, read-out: DIZ; how it was run: as §3
# [7] = system: Bacillus cereus; assay: Antibacterial activity against Bacillus cereus ATCC 14579 assessed as growth inhibition at 1000 ug/mL after 24 hrs by disk diffusion assay; conditions: ATCC 14579, 24 h, read-out: DIZ; how it was run: as §3
# [8] = system: Candida albicans; assay: Antifungal activity against Candida albicans ATCC 10231 assessed as growth inhibition after 24 hrs by liquid dilution method; conditions: ATCC 10231, 24 h; how it was run: as §1
# [9] = system: Bacillus cereus; assay: Bactericidal activity against Bacillus cereus ATCC 14579 after 18 to 24 hrs; conditions: read-out: MBC99.9; how it was run: as §2
# [10] = system: Staphylococcus aureus; assay: Antibacterial activity against Staphylococcus aureus ATCC 6538 assessed as growth inhibition at 1000 ug/mL after 24 hrs by disk diffusion assay; conditions: ATCC 6538, 24 h, read-out: DIZ; how it was run: as §3
# [11] = system: Candida albicans; assay: Fungicidal activity against Candida albicans ATCC 10231 after 18 to 24 hrs; conditions: read-out: MFC99.9; how it was run: as §2
# [12] = system: Escherichia coli; assay: Antibacterial activity against Escherichia coli ATCC 8099 assessed as growth inhibition after 24 hrs by liquid dilution method; conditions: ATCC 8099, 24 h; how it was run: as §1
# [13] = system: Pseudomonas aeruginosa; assay: Antibacterial activity against Pseudomonas aeruginosa ATCC 15442 assessed as growth inhibition at 1000 ug/mL after 24 hrs by disk diffusion assay; conditions: ATCC 15442, 24 h, read-out: DIZ; how it was run: as §3
Compound,MIC [1] [µg/mL],MBC [2] [µg/mL],MIC [3] [µg/mL],MIC [4] [µg/mL],zone of inhibition at 1000 µg/mL [5] [mm],zone of inhibition at 1000 µg/mL [6] [mm],zone of inhibition at 1000 µg/mL [7] [mm],MIC [8] [µg/mL],MBC [9] [µg/mL],zone of inhibition at 1000 µg/mL [10] [mm],MFC [11] [µg/mL],MIC [12] [µg/mL],zone of inhibition at 1000 µg/mL [13] [mm],diameter of the inhibition zone (DIZ) [5]
N#Cc1c(Cl)c(Cl)c(Cl)c(C#N)c1Cl [CHLOROTHALONIL],1.7,2,1.3,0.7,17,18.5,15.5,0.7,1.7,14,7.8,0.5,15.8,–
N#Cc1c(Cl)c(Cl)c(Nc2ccc(Nc3ccc(F)cc3)c3c(=O)[nH]cnc23)c(C#N)c1Cl,1.7,6.5,0.8,0.7,10.5,9,18,1.7,6.5,11.5,52.1,6.5,11,–
N#Cc1c(Cl)c(Cl)c(Nc2ccc(N3CCCCC3)c3c(=O)[nH]cnc23)c(C#N)c1Cl,1.3,4.6,0.7,0.5,–,9,15,2.6,6.5,9.7,41.7,1,8.7,inactive
N#Cc1c(Cl)c(Cl)c(Nc2ccc(Nc3cccc(Cl)c3)c3c(=O)[nH]cnc23)c(C#N)c1Cl,20.8,31.3,0.7,0.5,9,9,9,1.7,41.7,8.5,31.3,7.8,8.7,–
CN(C)c1ccc(Nc2c(Cl)c(Cl)c(C#N)c(Cl)c2C#N)c2nc[nH]c(=O)c12,2,2.6,3.3,0.8,15.5,19,18,0.5,3.3,14.3,7.8,1.3,15,–
Cc1cc(C)cc(Nc2ccc(Nc3c(Cl)c(Cl)c(C#N)c(Cl)c3C#N)c3nc[nH]c(=O)c23)c1,20.8,31.3,0.8,0.7,7,11.5,10.3,5.2,31.3,10,52.1,7.8,10,–
CCn1cc(C(=O)O)c(=O)c2cc(F)c(N3CCNCC3)cc21 [NORFLOXACIN],0.7,5.2,1.2,0.6,21.8,20,18.6,–,6.5,17,–,0.5,16.8,–
OC(Cn1cncn1)(Cn1cncn1)c1ccc(F)cc1F [FLUCONAZOLE],–,–,–,–,–,–,–,2,–,–,15.6,–,–,–
N#Cc1c(F)c(Cl)c(Nc2ccc(Nc3ccc(Cl)cc3)c3c(=O)[nH]cnc23)c(C#N)c1F,500,–,20.8,41.7,8.5,9,10.4,–,–,9.7,–,208,12,–
